Molecules are shown by their SMILES.

Target in one assay: not listed separately
In words: Non-competitive inhibition of baker's yeast alpha-glucosidase using p-nitrophenyl-alpha D-glucopyranoside as substrate preincubated for 15 mins followed by substrate addition measured after 30 mins by Lineweaver-Burk plot analysis. The arrangement: species or system Saccharomyces cerevisiae. In short, it runs like this:
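Kinetics: inhibitor at 0, 10, 20, 30, 40 and 50 μM against p-nitrophenyl α-D-glucopyranoside at 0.25, 0.5, 1 and 2 mM. Inhibition type assigned from Lineweaver-Burk plots (changes in Vmax and Km); Ki estimated from replot of slope versus inhibitor concentration.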
Take `c1ccc(Oc2ccc(Nc3nc4ccccc4o3)cc2)cc1`: the affinity, expressed as Ki, was 31.3 µM.

Target in the next assay: not listed separately
Description: Inhibition of baker's yeast alpha-glucosidase using p-nitrophenyl-alpha D-glucopyranoside as substrate preincubated for 15 mins followed by substrate addition measured after 30 mins by spectrophotometric analysis. The arrangement: species or system Saccharomyces cerevisiae. In outline: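 Enzyme 0.1 U/mL preincubated with test compounds at various concentrations (DMSO, final 5% v/v) in 0.1 M phosphate buffer pH 6.8, 37 C, 15 min; 1.25 mM p-nitrophenyl α-D-glucopyranoside then added, 30 min at 37 C; absorbance read at 405 nm. DMSO-only control; triplicates. % inhibition = (1-∆Asample/∆Acontrol)*100; IC50 = concentration giving 50% inhibition.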
On to `Cc1cccc(Nc2nc3ccccc3o2)c1`, for which the IC50 – broadly, the concentration needed to halve the response being measured – was over 200 µM.

Turning to `Cc1ccc(Nc2nc3ccccc3o2)cc1`, the IC50 was over 200 µM.

In turn, `Fc1ccc(Nc2nc3ccccc3o2)cc1` yielded an IC50 of 68.4 µM.

The compound `c1ccc(Oc2ccc(Nc3nc4ccccc4o3)cc2)cc1` returned an IC50 of 32.5 µM.

In turn, `CCOc1ccccc1Nc1nc2ccccc2o1` showed an IC50 of 65 µM.

For `Cc1ccccc1Nc1nc2ccccc2o1`, the half-inhibitory concentration (IC50) was over 200 µM.

`Clc1ccc(Nc2nc3ccccc3o2)c(Cl)c1` gave a concentration for half-maximal inhibition (IC50) of 44.4 µM.

Consider `Cc1ccc(Nc2nc3ccccc3o2)c(C)c1`, for which the IC50 is over 200 µM.

The compound `Clc1ccc(Nc2nc3ccccc3o2)cc1` returned an IC50 of 80.4 µM.

Take `CCOc1ccc(Nc2nc3ccccc3o2)cc1`: the half-inhibitory concentration (IC50) is over 200 µM.

`c1ccc(Nc2nc3ccccc3o2)cc1` displayed an IC50 of over 200 µM.

In turn, `COc1ccc(Nc2nc3ccccc3o2)cc1` yielded a half-maximal inhibitory concentration (IC50) of over 200 µM.

The compound `FC(F)(F)c1cccc(Nc2nc3ccccc3o2)c1` gave a half-maximal inhibitory concentration (IC50) of 120 µM.

Another assay concerns Saccharomyces cerevisiae. In words: Potency index, ratio of acarbose IC50 to compound IC50 for baker's yeast alpha-glucosidase.
For the compound `c1ccc(Oc2ccc(Nc3nc4ccccc4o3)cc2)cc1`, the Ratio IC50 is 25.

Values taken from ChEMBL document CHEMBL4428106, “Synthesis, biological evaluation and molecular docking study of N-arylbenzo[d]oxazol-2-amines as potential α-glucosidase inhibitors” (Bioorg Med Chem, 2016).
